Measurements: ChEMBL document CHEMBL1926569, “Novel (E)-1-(4-methyl-2-(alkylamino)thiazol-5-yl)-3-arylprop-2-en-1-ones as potent antimicrobial agents” (2011)
Converted amounts (≈) assume the structure as drawn.

How the values were obtained:
Staphylococcus aureus [1] = test: Antibacterial activity against Staphylococcus aureus ATCC 6538 after 24 hrs by microdilution method; format: functional; conditions: ATCC 6538, 24 h
Outline: (§1)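 Broth microdilution in 96-well plates. Bacterial suspensions were adjusted in sterile saline to 1.0 × 10⁵ CFU/ml, prepared daily and kept at 4 °C. Compound was added to LB broth with 1.0 × 10⁴ CFU per well and shaken at 160 rpm for 24 h at […] (so in the source). MIC is the lowest concentration with no visible growth under a binocular microscope. OD655 was also read. Duplicate, repeated three times.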

Bacillus cereus [2] = test: Antibacterial activity against clinical isolate of Bacillus cereus after 24 hrs by microdilution method; format: functional; outline: as §1
Micrococcus flavus [3] = test: Antibacterial activity against Micrococcus flavus ATCC 10240 after 24 hrs by microdilution method; format: functional; conditions: ATCC 10240, 24 h; outline: as §1
Listeria monocytogenes [4] = test: Antibacterial activity against Listeria monocytogenes NCTC 7973 after 24 hrs by microdilution method; format: functional; conditions: NCTC 7973, 24 h; outline: as §1
Pseudomonas aeruginosa [5] = test: Antibacterial activity against Pseudomonas aeruginosa ATCC 27853 after 24 hrs by microdilution method; format: functional; conditions: ATCC 27853, 24 h; outline: as §1
Salmonella typhimurium [6] = test: Antibacterial activity against Salmonella Typhimurium ATCC 13311 after 24 hrs by microdilution method; format: functional, Salmonella enterica subsp. enterica serovar Typhimurium; conditions: Salmonella enterica, ATCC 13311, 24 h; outline: as §1
Escherichia coli [7] = test: Antibacterial activity against Escherichia coli ATCC 35210 after 24 hrs by microdilution method; format: functional; conditions: ATCC 35210, 24 h; outline: as §1
Enterococcus faecalis [8] = test: Antibacterial activity against Enterococcus faecalis isolated from human after 24 hrs by microdilution method; format: functional; outline: as §1
Staphylococcus aureus [9] = test: Antibacterial activity against Staphylococcus aureus ATCC 6538 incubated for 24 hrs followed by serial sub-cultivation for 24 hrs by microdilution method; format: functional; conditions: ATCC 6538, 24 h
Outline: (§2)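 MBC: after the 24 h LB broth microdilution (1.0 × 10⁴ CFU per well, 160 rpm), wells were serially sub-cultured into fresh broth plates and incubated a further 24 h. MBC is the lowest concentration with no visible growth, taken as 99.5% killing of the original inoculum. Duplicate, repeated three times.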

Bacillus cereus [10] = test: Antibacterial activity against clinical isolate of Bacillus cereus incubated for 24 hrs followed by serial sub-cultivation for 24 hrs by microdilution; format: functional; outline: as §2
Micrococcus flavus [11] = test: Antibacterial activity against Micrococcus flavus ATCC 10240 incubated for 24 hrs followed by serial sub-cultivation for 24 hrs by microdilution; format: functional; conditions: ATCC 10240, 24 h; outline: as §2
Listeria monocytogenes [12] = test: Antibacterial activity against Listeria monocytogenes NCTC 7973 incubated for 24 hrs followed by serial sub-cultivation for 24 hrs by microdilution; format: functional; conditions: NCTC 7973, 24 h; outline: as §2
Pseudomonas aeruginosa [13] = test: Antibacterial activity against Pseudomonas aeruginosa ATCC 27853 incubated for 24 hrs followed by serial sub-cultivation for 24 hrs by microdilution; format: functional; conditions: ATCC 27853, 24 h; outline: as §2
Salmonella typhimurium [14] = test: Antibacterial activity against Salmonella Typhimurium ATCC 13311 incubated for 24 hrs followed by serial sub-cultivation for 24 hrs by microdilution; format: functional, Salmonella enterica subsp. enterica serovar Typhimurium; conditions: Salmonella enterica, ATCC 13311, 24 h; outline: as §2
Escherichia coli [15] = test: Antibacterial activity against Escherichia coli ATCC 35210 incubated for 24 hrs followed by serial sub-cultivation for 24 hrs by microdilution; format: functional; conditions: ATCC 35210, 24 h; outline: as §2
Enterococcus faecalis [16] = test: Antibacterial activity against Enterococcus faecalis isolated from human incubated for 24 hrs followed by serial sub-cultivation for 24 hrs by microdilution; format: functional; outline: as §2
Aspergillus ochraceus [17] = test: Antifungal activity against Aspergillus ochraceus ATCC 12066 after 72 hrs by serial dilution technique; format: functional; conditions: ATCC 12066, 72 h
Outline: (§3)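 Modified microdilution in 96-well plates. Fungi were kept on malt agar at 4 °C. Spores were washed off in sterile 0.85% saline with 0.1% Tween 80. Compounds were dissolved at 1 mg/ml in 5% DMSO with 0.1% Tween 80 and added to malt broth with inoculum. Plates were shaken at 160 rpm for 72 h at 28 °C. Duplicate, repeated three times.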

Aspergillus niger [18] = test: Antifungal activity against Aspergillus niger ATCC 6275 after 72 hrs by serial dilution technique; format: functional; conditions: ATCC 6275, 72 h; outline: as §3
Aspergillus flavus [19] = test: Antifungal activity against Aspergillus flavus ATCC 9643 after 72 hrs by serial dilution technique; format: functional; conditions: ATCC 9643, 72 h; outline: as §3
Talaromyces funiculosus [20] = test: Antifungal activity against Penicillium funiculosum ATCC 36839 after 72 hrs by serial dilution technique; format: functional; conditions: ATCC 36839, 72 h; outline: as §3
Penicillium ochrochloron [21] = test: Antifungal activity against Penicillium ochrochloron ATCC 9112 after 72 hrs by serial dilution technique; format: functional; conditions: ATCC 9112, 72 h; outline: as §3
Trichoderma viride [22] = test: Antifungal activity against Trichoderma viride IAM 5061 after 72 hrs by serial dilution technique; format: functional; conditions: IAM 5061, 72 h; outline: as §3
Candida albicans [23] = test: Antifungal activity against Candida albicans isolated from human after 72 hrs by serial dilution technique; format: functional; outline: as §3
Aspergillus ochraceus [24] = test: Antifungal activity against Aspergillus ochraceus ATCC 12066 incubated for 72 hrs followed by serial sub-cultivation for 72 hrs by serial dilution technique; format: functional; conditions: ATCC 12066, 72 h
Outline: (§4)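 MFC: material from 72 h malt broth microdilution wells was serially sub-cultured into fresh broth plates and incubated a further 72 h at 28 °C. Fungicidal concentration is taken from growth after sub-culture. Duplicate, repeated three times.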

Aspergillus fumigatus [25] = test: Antifungal activity against Aspergillus fumigatus isolated from human incubated for 72 hrs followed by serial sub-cultivation for 72 hrs by serial dilution technique; format: functional; outline: as §4
Aspergillus niger [26] = test: Antifungal activity against Aspergillus niger ATCC 6275 incubated for 72 hrs followed by serial sub-cultivation for 72 hrs by serial dilution technique; format: functional; conditions: ATCC 6275, 72 h; outline: as §4
Aspergillus flavus [27] = test: Antifungal activity against Aspergillus flavus ATCC 9643 incubated for 72 hrs followed by serial sub-cultivation for 72 hrs by serial dilution technique; format: functional; conditions: ATCC 9643, 72 h; outline: as §4
Talaromyces funiculosus [28] = test: Antifungal activity against Penicillium funiculosum ATCC 36839 incubated for 72 hrs followed by serial sub-cultivation for 72 hrs by serial dilution technique; format: functional; conditions: ATCC 36839, 72 h; outline: as §4
Penicillium ochrochloron [29] = test: Antifungal activity against Penicillium ochrochloron ATCC 9112 incubated for 72 hrs followed by serial sub-cultivation for 72 hrs by serial dilution technique; format: functional; conditions: ATCC 9112, 72 h; outline: as §4
Trichoderma viride [30] = test: Antifungal activity against Trichoderma viride IAM 5061 incubated for 72 hrs followed by serial sub-cultivation for 72 hrs by serial dilution technique; format: functional; conditions: IAM 5061, 72 h; outline: as §4
Candida albicans [31] = test: Antifungal activity against Candida albicans isolated from human incubated for 72 hrs followed by serial sub-cultivation for 72 hrs by serial dilution technique; format: functional; outline: as §4
Pseudomonas aeruginosa [32] = test: Ratio of ampicillin MIC to compound MIC for Pseudomonas aeruginosa ATCC 27853; format: functional
Aspergillus ochraceus [33] = test: Ratio of bifonazole to compound for Aspergillus ochraceus ATCC 12066; format: functional
Aspergillus niger [34] = test: Ratio of bifonazole to compound for Aspergillus niger ATCC 6275; format: functional
Talaromyces funiculosus [35] = test: Ratio of bifonazole to compound for Penicillium funiculosum ATCC 36839; format: functional
Penicillium ochrochloron [36] = test: Ratio of bifonazole to compound for Penicillium ochrochloron ATCC 9112; format: functional
Trichoderma viride [37] = test: Ratio of bifonazole to compound for Trichoderma viride IAM 5061; format: functional
Candida albicans [38] = test: Ratio of bifonazole to compound for Candida albicans isolated from human; format: functional
Aspergillus ochraceus [39] = test: Ratio of ketoconazole to compound for Aspergillus ochraceus ATCC 12066; format: functional
Aspergillus fumigatus [40] = test: Ratio of ketoconazole to compound for Aspergillus fumigatus isolated from human; format: functional
Penicillium ochrochloron [41] = test: Ratio of ketoconazole to compound for Penicillium ochrochloron ATCC 9112; format: functional
Candida albicans [42] = test: Ratio of ketoconazole to compound for Candida albicans isolated from human; format: functional
Aspergillus ochraceus [43] = test: Antifungal activity against Aspergillus ochraceus after 72 hrs by serial dilution technique

MIC (Staphylococcus aureus [1]): 73.5 µM (≈ 20 µg/mL)
MIC (Bacillus cereus [2]): 73.5 µM (≈ 20 µg/mL)
MIC (Micrococcus flavus [3]): 91.9 µM (≈ 25 µg/mL)
MIC (Listeria monocytogenes [4]): 110 µM (≈ 30 µg/mL)
MIC (Pseudomonas aeruginosa [5]): 73.5 µM (≈ 20 µg/mL)
MIC (Salmonella typhimurium [6]): 36.8 µM (≈ 10 µg/mL)
MIC (Escherichia coli [7]): 73.5 µM (≈ 20 µg/mL)
MIC (Enterococcus faecalis [8]): 55.1 µM (≈ 15 µg/mL)
MIC (Aspergillus ochraceus [17]): 73.5 µM (≈ 20 µg/mL)
MIC (Aspergillus niger [18]): 55.1 µM (≈ 15 µg/mL)
MIC (Aspergillus flavus [19]): 73.5 µM (≈ 20 µg/mL)
MIC (Talaromyces funiculosus [20]): 36.8 µM (≈ 10 µg/mL)
MIC (Penicillium ochrochloron [21]): 36.8 µM (≈ 10 µg/mL)
MIC (Trichoderma viride [22]): 36.8 µM (≈ 10 µg/mL)
MIC (Candida albicans [23]): 36.8 µM (≈ 10 µg/mL)
MIC (Aspergillus ochraceus [43]): 36.8 µM (≈ 10 µg/mL)
SMILES: CCNc1nc(C)c(C(=O)/C=C/c2ccccc2)s1
MBC (Staphylococcus aureus [9]): 110 µM (≈ 30 µg/mL)
MBC (Bacillus cereus [10]): 73.5 µM (≈ 20 µg/mL)
MBC (Micrococcus flavus [11]): 110 µM (≈ 30 µg/mL)
MBC (Listeria monocytogenes [12]): 110 µM (≈ 30 µg/mL)
MBC (Pseudomonas aeruginosa [13]): 73.5 µM (≈ 20 µg/mL)
MBC (Salmonella typhimurium [14]): 91.9 µM (≈ 25 µg/mL)
MBC (Escherichia coli [15]): 110 µM (≈ 30 µg/mL)
MBC (Enterococcus faecalis [16]): 73.5 µM (≈ 20 µg/mL)
MFC (Aspergillus ochraceus [24]): 91.9 µM (≈ 25 µg/mL)
MFC (Aspergillus fumigatus [25]): 73.5 µM (≈ 20 µg/mL)
MFC (Aspergillus niger [26]): 73.5 µM (≈ 20 µg/mL)
MFC (Aspergillus flavus [27]): 91.9 µM (≈ 25 µg/mL)
MFC (Talaromyces funiculosus [28]): 73.5 µM (≈ 20 µg/mL)
MFC (Penicillium ochrochloron [29]): 73.5 µM (≈ 20 µg/mL)
MFC (Trichoderma viride [30]): 73.5 µM (≈ 20 µg/mL)
MFC (Candida albicans [31]): 73.5 µM (≈ 20 µg/mL)
Ratio (Pseudomonas aeruginosa [32]): 10
Ratio (Aspergillus ochraceus [33]): 10
Ratio (Aspergillus niger [34]): 10
Ratio (Talaromyces funiculosus [35]): 10
Ratio (Penicillium ochrochloron [36]): 10
Ratio (Trichoderma viride [37]): 10
Ratio (Candida albicans [38]): 10
Ratio (Aspergillus ochraceus [39]): 10
Ratio (Aspergillus fumigatus [40]): 10
Ratio (Penicillium ochrochloron [41]): 10
Ratio (Candida albicans [42]): 10
